Experimental data as given in ChEMBL document CHEMBL4433211, “Discovery of the First-in-Class GSK-3β/HDAC Dual Inhibitor as Disease-Modifying Agent To Combat Alzheimer's Disease” (ACS Med Chem Lett, 2019).
Converted amounts (≈) assume the structure as drawn. Blank lines part the entries; values can stand above or below the compound they belong to. The source made the active and inactive calls. No cut-off for these calls is given here.

Experiments:
[1] = target: T1, Glycogen synthase kinase-3 beta (Homo sapiens, UniProt P49841); assay: Inhibition of human recombinant GSK3beta up to 50 uM using GSM as substrate incubated for 30 mins by luminescence based assay
Target sequence in this assay (P49841 whole entry, looked up): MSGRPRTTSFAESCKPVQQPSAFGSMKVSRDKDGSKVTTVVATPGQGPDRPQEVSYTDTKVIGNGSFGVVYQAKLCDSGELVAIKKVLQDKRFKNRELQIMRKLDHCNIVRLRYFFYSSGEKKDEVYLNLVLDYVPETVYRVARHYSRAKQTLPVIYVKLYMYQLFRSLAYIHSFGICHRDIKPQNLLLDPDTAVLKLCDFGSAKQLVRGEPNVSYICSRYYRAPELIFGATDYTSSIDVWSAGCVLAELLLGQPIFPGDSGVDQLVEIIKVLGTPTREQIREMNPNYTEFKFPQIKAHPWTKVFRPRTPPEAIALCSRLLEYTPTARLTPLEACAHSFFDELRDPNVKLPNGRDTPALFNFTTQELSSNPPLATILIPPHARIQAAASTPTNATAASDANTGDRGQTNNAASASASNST

[2] = target: T1, Glycogen synthase kinase-3 beta; assay: Inhibition of GSK3beta in human SH-SY5Y cells assessed as reduction in copper-induced tau hyperphosphorylation at 10 uM preincubated for 1 hr followed by copper addition and measured after 26 hrs by ELISA; type: cell-based; details: in the assay text read “16 hrs” for “26 hrs”
Method in brief: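 Differentiated SH-SY5Y cells pretreated 1 h with test agent (LiCl 10 mM reference; compounds 10 μM), then copper 400 μM for 16 h; cells scraped, phospho-tau quantified by immunoenzymatic assay at 450 nm; mean ± SEM.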
Target sequence in this assay (P49841 whole entry, looked up): as above

SH-SY5Y [3] = assay: Cytotoxicity against human SH-SY5Y cells at 10 uM incubated for 24 hrs by MTS assay; type: cell-based
Method in brief: (§1)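 SH-SY5Y cells exposed to test compound for 24 h at 37 °C; viability read by MTS assay and expressed as % of untreated control.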

SH-SY5Y [4] = assay: Induction of neurogenesis in human SH-SY5Y cells assessed as upregulation of GAP43 mRNA at 1 uM incubated for 24 hrs by RT-PCR analysis; type: functional, cell-based
Method in brief: (§2)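 SH-SY5Y cells treated 24 h (10 μM, or 1 μM for one parent compound; retinoic acid positive control); GAP43, N-myc and MAP-2 mRNA measured by RT-PCR, expressed as fold of control.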

SH-SY5Y [5] = assay: Induction of neurogenesis in human SH-SY5Y cells assessed as upregulation of MAP-2 mRNA at 1 uM incubated for 24 hrs by RT-PCR analysis; type: functional, cell-based; method in brief: as §2
SH-SY5Y [6] = assay: Induction of neurogenesis in human SH-SY5Y cells assessed as upregulation of N-myc mRNA at 1 uM incubated for 24 hrs by RT-PCR analysis; type: functional, cell-based; method in brief: as §2
Microglia [7] = assay: Immunomodulatory activity in LPS treated Wistar rat primary microglial cells assessed as decrease in NOS2 expression level at 5 to 50 uM incubated for 24 hrs by western blot analysis; type: functional, cell-based
Method in brief: (§3)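 Primary microglial cells treated 24 h with LPS in presence or absence of test compound; NOS2, MRC1 and TREM2 protein assessed by Western blot, normalized to GAPDH.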

Microglia [8] = assay: Immunomodulatory activity in LPS treated Wistar rat primary microglial cells assessed as decrease in MRC1 expression level at 5 to 50 uM incubated for 24 hrs by western blot analysis; type: functional, cell-based; method in brief: as §3
Microglia [9] = assay: Immunomodulatory activity in LPS treated Wistar rat primary microglial cells assessed as effect on TREM2 expression level at 5 to 50 uM incubated for 24 hrs by western blot analysis; type: functional, cell-based; method in brief: as §3
[10] = target: T1, Glycogen synthase kinase-3 beta; assay: Inhibition of human recombinant GSK3beta using GSM as substrate incubated for 30 mins by luminescence based assay
Target sequence in this assay (P49841 whole entry): as the sequence (P49841 whole entry, looked up) above

Histone deacetylase 1 = Histone deacetylase 1 (Homo sapiens, UniProt Q13547); assay: Inhibition of human recombinant his tagged HDAC1 expressed in baculovirus infected […] insect cells using tertbutyloxycarbonyl (Boc)-(Ac)-Lys-7-amino-4-methylcoumarin as substrate incubated for 1 hr by fluorescence based assay
Chain of Histone deacetylase 1 (Q13547 whole entry): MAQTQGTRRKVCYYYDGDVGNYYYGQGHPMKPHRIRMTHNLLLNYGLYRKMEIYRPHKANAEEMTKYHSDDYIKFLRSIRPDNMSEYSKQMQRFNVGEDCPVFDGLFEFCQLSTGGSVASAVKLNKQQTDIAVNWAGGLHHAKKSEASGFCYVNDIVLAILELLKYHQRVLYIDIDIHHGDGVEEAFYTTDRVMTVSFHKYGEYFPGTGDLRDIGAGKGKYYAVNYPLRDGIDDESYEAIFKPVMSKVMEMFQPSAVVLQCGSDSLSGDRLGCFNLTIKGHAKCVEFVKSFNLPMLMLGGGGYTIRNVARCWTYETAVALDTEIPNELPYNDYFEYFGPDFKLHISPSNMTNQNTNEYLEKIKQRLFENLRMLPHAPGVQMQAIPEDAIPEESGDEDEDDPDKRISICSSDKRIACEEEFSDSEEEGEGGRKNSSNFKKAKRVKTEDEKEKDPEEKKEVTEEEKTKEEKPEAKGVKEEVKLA

[11] = target: T2, Protein deacetylase HDAC6 (Homo sapiens, UniProt Q9UBN7); assay: Inhibition of human recombinant his tagged HDAC6 expressed in baculovirus infected […] insect cells using batcp as substrate incubated for 1 hr by fluorescence based assay
T2 sequence (Q9UBN7 whole entry): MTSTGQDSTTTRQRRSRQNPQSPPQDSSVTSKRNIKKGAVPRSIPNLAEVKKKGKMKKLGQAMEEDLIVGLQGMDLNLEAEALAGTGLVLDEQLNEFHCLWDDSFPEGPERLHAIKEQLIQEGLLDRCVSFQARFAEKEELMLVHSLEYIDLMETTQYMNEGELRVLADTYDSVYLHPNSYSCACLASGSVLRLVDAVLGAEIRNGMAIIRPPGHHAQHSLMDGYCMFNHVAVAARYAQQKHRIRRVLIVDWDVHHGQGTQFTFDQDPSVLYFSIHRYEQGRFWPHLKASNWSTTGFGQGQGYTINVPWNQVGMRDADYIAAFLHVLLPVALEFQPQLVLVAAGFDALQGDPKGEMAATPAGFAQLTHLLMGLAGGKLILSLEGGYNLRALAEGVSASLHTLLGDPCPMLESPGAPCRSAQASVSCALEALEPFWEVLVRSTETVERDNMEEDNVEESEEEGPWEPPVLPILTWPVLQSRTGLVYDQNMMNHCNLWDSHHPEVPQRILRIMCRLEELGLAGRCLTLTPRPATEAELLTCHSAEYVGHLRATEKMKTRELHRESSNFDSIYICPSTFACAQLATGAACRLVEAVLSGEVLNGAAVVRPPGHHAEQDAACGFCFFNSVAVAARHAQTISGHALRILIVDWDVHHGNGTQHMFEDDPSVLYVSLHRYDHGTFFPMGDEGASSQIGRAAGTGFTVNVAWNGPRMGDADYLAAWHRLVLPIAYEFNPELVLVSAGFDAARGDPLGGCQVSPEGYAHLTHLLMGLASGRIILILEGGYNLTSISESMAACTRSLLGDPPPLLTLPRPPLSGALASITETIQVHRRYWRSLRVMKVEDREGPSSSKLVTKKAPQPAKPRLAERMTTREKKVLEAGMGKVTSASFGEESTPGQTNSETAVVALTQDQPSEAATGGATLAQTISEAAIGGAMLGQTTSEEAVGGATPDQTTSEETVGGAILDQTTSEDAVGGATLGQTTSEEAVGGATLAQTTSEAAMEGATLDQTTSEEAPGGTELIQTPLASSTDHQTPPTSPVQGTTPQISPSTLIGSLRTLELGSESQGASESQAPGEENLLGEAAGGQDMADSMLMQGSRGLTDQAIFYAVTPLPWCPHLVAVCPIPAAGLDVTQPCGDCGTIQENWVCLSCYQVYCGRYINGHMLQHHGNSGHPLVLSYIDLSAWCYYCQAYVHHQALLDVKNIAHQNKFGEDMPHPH

[12] = target: T3, Protein deacetylase HDAC6 (Homo sapiens) (UniProt Q9UBN7); assay: Inhibition of HDAC6 in human SH-SY5Y cells assessed as increase in acetylation of alpha-tubulin incubated for 30 hrs by Western blot analysis; type: cell-based
T3 sequence (whole entry): T2 sequence (Q9UBN7 whole entry)
Method in brief: (§4)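 Human neuroblastoma SH-SY5Y cells treated 30 h at 0.1, 1.0 and 5.0 μM; cell lysates probed by Western blot for acetylated α-tubulin (HDAC6 cellular marker) and histone H3 acetylated at lysines 9/14 (H3K9K14ac).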

[13] = target: T4, Histone deacetylase (Homo sapiens) (UniProt Q13547+O15379+Q9UBN7+Q92769+Q9UQL6+Q8WUI4+Q9BY41+Q96DB2+P56524+Q9UKV0+Q969S8); assay: Inhibition of HDAC in human SH-SY5Y cells assessed as increase in acetylation of histone 3 at lysines 9/14 at 0.1 to 5 uM incubated for 30 hrs by Western blot analysis; type: cell-based; method in brief: as §4
SH-SY5Y [14] = assay: Cytotoxicity against human SH-SY5Y cells up to 100 uM incubated for 24 hrs by MTS assay; type: cell-based; method in brief: as §1
SH-SY5Y [15] = assay: Neuroprotective activity against H2O2-induced cell death in human SH-SY5Y cells at 0.1 uM incubated for 24 hrs by MTS assay; type: functional, cell-based
Method in brief: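 SH-SY5Y cells challenged 24 h with H2O2 (25 and 50 μM) in presence of compounds (0.1–10 μM), alone or as a two-compound combination; viability by MTS assay as % of control.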

SH-SY5Y [16] = assay: Cytoprotective activity against human SH-SY5Y cells assessed as restoration of H2O2-induced p53 expression level at 10 uM incubated for 24 hrs; type: functional, cell-based
Method in brief: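 SH-SY5Y cells exposed to H2O2 (50 μM) with or without test compound (10 μM); p53 protein levels then measured.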

[17] = test system: Cerebellar granule neurone; assay: Neuroprotective activity against 6-OHDA-induced cell death in Wistar rat primary cerebellar granule neurons at 5 uM preincubated for 6 hrs followed by 6-OHDA addition and measured after 24 hrs by MTT assay; type: functional, cell-based
Method in brief: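 Primary differentiated cerebellar granule neurons challenged with 6-OHDA with or without test compound; viability assessed; mean ± SE of at least 3 experiments in quadruplicate, one-way ANOVA with Bonferroni post hoc test.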

SH-SY5Y [18] = assay: Induction of neurogenesis in human SH-SY5Y cells assessed as upregulation of GAP43 mRNA at 10 uM incubated for 24 hrs by RT-PCR analysis; type: functional, cell-based; method in brief: as §2
SH-SY5Y [19] = assay: Induction of neurogenesis in human SH-SY5Y cells assessed as upregulation of N-myc mRNA at 10 uM incubated for 24 hrs by RT-PCR analysis; type: functional, cell-based; method in brief: as §2
SH-SY5Y [20] = assay: Induction of neurogenesis in human SH-SY5Y cells assessed as upregulation of MAP-2 mRNA at 10 uM incubated for 24 hrs by RT-PCR analysis; type: functional, cell-based; method in brief: as §2
SH-SY5Y [21] = assay: Induction of neurogenesis in human SH-SY5Y cells assessed as stimulation of neurite outgrowth at 10 uM incubated for 72 hrs by phase contrast microscopic analysis; type: functional, cell-based
Method in brief: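 SH-SY5Y cells treated 72 h at 10 μM, retinoic acid (10 μM) as positive control; neurite-bearing cells scored from images taken at 20× magnification.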

[22] = Toxicity in zebra fish embryo at 25 uM dosed at 5 hpf and measured after 44 to 48 hpf by microscopic based assay; type: organism-based, Danio rerio; details: zebrafish, in vivo
[23] = Toxicity in zebra fish embryo assessed as lethality at < 100 uM dosed at 5 hpf and measured after 44 to 48 hpf by microscopic based assay; type: organism-based, Danio rerio; details: zebrafish, in vivo
Method in brief: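 Wild-type zebrafish embryos exposed to the compound at concentrations below 100 μM, including 25, 50 and 75 μM. Control embryos were kept in 2% DMSO vehicle. Embryos were scored for lethality, and their morphology, including tail and eye formation, was inspected by imaging.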

[24] = Toxicity in zebra fish embryo assessed as stunted tail at 50 to 75 uM uM dosed at 5 hpf and measured after 44 to 48 hpf by microscopic based assay; type: organism-based, Danio rerio; details: zebrafish, in vivo
[25] = Toxicity in zebra fish embryo assessed as crooked tail at 50 to 75 uM uM dosed at 5 hpf and measured after 44 to 48 hpf by microscopic based assay; type: organism-based, Danio rerio; details: zebrafish, in vivo
[26] = Toxicity in zebra fish embryo assessed as malformation of eye at 75 uM uM dosed at 5 hpf and measured after 44 to 48 hpf by microscopic based assay; type: organism-based, Danio rerio; details: zebrafish, in vivo
[27] = Toxicity in zebra fish embryo assessed as development perturbation at 75 uM dosed at 5 hpf and measured after 44 to 48 hpf by microscopic based assay; type: organism-based, Danio rerio; details: zebrafish, in vivo
[28] = Aqueous solubility of the compound in PBS incubated for 24 hrs under continuous stirring condition by UV spectrometric assay; type: physicochemical
[29] = target: T4, Histone deacetylase (Homo sapiens); assay: Inhibition of HDAC in human SH-SY5Y cells assessed as increase in acetylation of histone 3 at lysines 9/14 at 5 uM incubated for 30 hrs by Western blot analysis; type: cell-based; method in brief: as §4

- inhibition [1]: inactive
- inhibition [2]: Active
Structure (SMILES): O=C(CCCCCCC(=O)Nc1ccccc1)NO [VORINOSTAT]
- Activity (SH-SY5Y [3]): Toxic
- Activity (SH-SY5Y [4]): Active
- Activity (SH-SY5Y [5]): Active
- Activity (SH-SY5Y [6]): Active
- Activity (Microglia [7]): Active
- Activity (Microglia [8]): Active
- Activity (Microglia [9]): inactive

Structure (SMILES): O=C(CCCCCNC(=S)Nc1ccc2c(c1)C(=O)NC2=O)NO
- IC50 [10]: 2.69 µM
- IC50 (Histone deacetylase 1): 12.8 µM
- IC50 [11]: 3.19 µM
- inhibition [12]: Dose-dependent effect
- inhibition [13]: inactive
- inhibition [2]: Active
- Activity (SH-SY5Y [14]): Non-Toxic
- Activity (SH-SY5Y [15]): Active
- Activity (SH-SY5Y [16]): Active
- Activity [17]: Active
- Activity (SH-SY5Y [18]): Active
- Activity (SH-SY5Y [19]): Active
- Activity (SH-SY5Y [20]): Active
- Activity (SH-SY5Y [21]): Active
- Activity (Microglia [7]): Active
- Activity (Microglia [8]): Active
- Activity (Microglia [9]): inactive
- Activity [22]: Non-Toxic
- Activity [23]: Non-Toxic
- Activity [24]: Toxic
- Activity [25]: Toxic
- Activity [26]: Toxic
- Activity [27]: Toxic
- solubility at 24 h [28]: 153 µM (≈ 53.8 µg/mL)
- inhibition [29]: inactive

Structure (SMILES): CC1=C(/C=C/C(C)=C/C=C/C(C)=C/C(=O)O)C(C)(C)CCC1
- Activity (SH-SY5Y [18]): Active
- Activity (SH-SY5Y [19]): Active
- Activity (SH-SY5Y [20]): Active
- Activity (SH-SY5Y [21]): Active

- IC50 [10]: 20 µM
- IC50 (Histone deacetylase 1): 3.75 µM
- IC50 [11]: 18.1 µM
Structure (SMILES): O=C(CCNC(=S)Nc1ccc2c(c1)C(=O)NC2=O)NO
